Test results from ChEMBL document CHEMBL1140766, “SAR of a series of anti-HSV-1 acridone derivatives, and a rational acridone-based design of a new anti-HSV-1 3H-benzo[b]pyrazolo[3,4-h]-1,6-naphthyridine series” (Bioorg Med Chem, 2008).
Calls of active or inactive are those of the source. The rule behind the calls is not given here.

Key:
[1] = system: Human alphaherpesvirus 1; assay: Antiviral activity against acyclovir-resistant HSV1 AR29 replication in Vero cells at 50 uM after 72 hrs; type: functional; conditions: for inhibition at 50 µM: Human alphaherpesvirus 1, AR29, Vero
Summary of the method: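 Confluent Vero monolayers (DMEM, 5% FCS, 37 C, 5% CO2) infected with HSV-1 AR-29 at m.o.i. 1, 0.1, 0.01 or 0.001 for 1 h at 37 C. Cells were PBS-washed, then given medium with or without compound at 50 µM. At 72 h, titer was read as TCID50/mL by end-point dilution (Reed–Muench). % inhibition came from treated versus mock-treated infected titers. Acyclovir 50 µM served as control. Duplicates, ≥3 experiments.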

[2] = Cytotoxicity against african green monkey Vero cells assessed as cell viability after 72 hrs by MTT assay; type: cell-based; conditions: chlorocebus sabaeus
[3] = system: Human alphaherpesvirus 1; assay: Antiviral activity against acyclovir-resistant HSV1 AR29 replication in Vero cells after 72 hrs; type: functional; conditions: for EC50: Human alphaherpesvirus 1, AR29, Vero, read-out: ED50 (the source's name)
[4] = system: Human alphaherpesvirus 1; assay: Antiviral activity against acyclovir-resistant HSV1 AR29 replication in Vero cells at >50 uM after 72 hrs; type: functional

SMILES | inhibition at 50 µM [1] | CC50 at 72 h [2] | EC50 [3] | also measured
Cc1ccc2nc3c(cnc4c3cnn4-c3ccccc3)c(Cl)c2c1 | 82% | 640 µM | – | –
Cc1cccc2c(O)c3c(O)cc(O)cc3nc12 | – | – | 8 µM | –
COc1cccc2c(O)c3c(O)cc(O)cc3nc12 | – | – | 2.2 µM | –
O=c1c2ccccc2[nH]c2c1cnc1c2cnn1-c1ccccc1 | 74% | 640 µM | – | –
O=c1c2ccc(Cl)cc2[nH]c2cc(O)cc(O)c12 | – | – | 10 µM | –
Cc1nn(-c2ccccc2)c2ncc3c(Cl)c4cc(Cl)ccc4nc3c12 | 39% | 640 µM | – | –
Cc1ccc2[nH]c3c(cnc4c3cnn4-c3ccccc3)c(=O)c2c1 | 92% | 640 µM | – | –
O=c1c2cc(Cl)ccc2[nH]c2cc(O)cc(O)c12 | – | – | 16 µM | –
Cc1cccc2c(Cl)c3cnc4c(c(C)nn4-c4ccccc4)c3nc12 | 66% | 640 µM | – | –
COc1ccc2nc3c(cnc4c3cnn4-c3ccccc3)c(Cl)c2c1 | 68% | 640 µM | – | –
Nc1nc2c(ncn2COCCO)c(=O)[nH]1 [ACYCLOVIR] | – | 126 µM | – | –
Cc1ccc2nc3c(cnc4c3c(C)nn4-c3ccccc3)c(Cl)c2c1 | – | – | – | Activity [1]: inactive
Cc1cc(O)c2c(=O)c3cccc(Cl)c3[nH]c2c1 | – | – | – | Activity [3]: inactive
Cc1nn(-c2ccccc2)c2ncc3c(Cl)c4cccc(Cl)c4nc3c12 | 100% | – | – | –
Cc1nn(-c2ccccc2)c2ncc3c(Cl)c4ccccc4nc3c12 | 70% | – | – | –
O=c1c2c(O)cc(O)cc2[nH]c2cccc(Cl)c12 | – | – | 10 µM | –
COc1cc(O)c2c(=O)c3cccc(Cl)c3[nH]c2c1 | – | – | > 50 µM | Inhibition [4]: 6%
O=c1c2cccc(Cl)c2[nH]c2cc(O)cc(O)c12 | – | – | 4 µM | –
O=c1c2cccc(Cl)c2[nH]c2cc3ccccc3c(O)c12 | – | – | – | Activity [3]: inactive
O=c1c2ccccc2[nH]c2cc(O)cc(O)c12 | – | – | 45 µM | –
